{
  "source": "paper PMC4363277",
  "about": "(Amino acids, 2015)",
  "system": "B16/F1 melanoma cells",
  "assay": "Cytotoxicity in B16/F1 melanoma cells",
  "assay_type": "cell-based, murine",
  "conditions": "0.1 µM, 3 h incubation at 37 °C, MTT 5 days post treatment",
  "outline": "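B16/F1 cells at 150/well, overnight in CO2 incubator, washed with RPMI 1640, then exposed 3 h at 37 °C to 0.1 µM test compound in binding medium; controls kept in culture medium only. Washed, grown 5 days with medium changed every other day; MTT (0.5 mg/mL) 3 h at 37 °C, formazan dissolved in acidic isopropanol, A570 minus A630. Survival = treated/control absorbance × 100%.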",
  "data": [
    {"substance": "[Cys^3,4,10, D-Phe^7, Arg^11]α-MSH3–13 [(Arg^11)CCMSH]", "values": [
      {"measurement": "decrease of survival percentage versus untreated control cells", "value": 15, "unit": "%"}
    ]}
  ]
}
